Source: PubChem
Dynein transport – blocks dynein driven cargo transport along microtubules; 3617.4 mouse cells, GR-EGFP nuclear translocation imaging; test concentration mostly 20 µM; stimulated with dexamethasone, 1 µM; active compounds read low; 0.47% of 220,000 active; z-score, hits read low; AID 1381;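 active = plate z-score of nuclear minus cytoplasmic receptor signal below a set negative limit, without overly bright fluorescence or cell loss, cut at about -3.5 in these data, passing the limit was not always enough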;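 note: z-score of nuclear minus cytoplasmic ring GR-EGFP intensity difference per well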
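Buffer or medium: tet-free medium with charcoal-stripped serum / Also added: dexamethasone agonist, 1.0 µM final, for 30 min / Timing: induction 48 h, compound 1 h, agonist 30 min / Measured by: high-content fluorescence imaging after fixation / Read-out: nuclear-to-cytoplasmic GR-EGFP distribution per well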
HSV augment – HSV replication enhancement; maximum fold increase; AID 1956; HSV replication augmentation in cells, fold increase; 0.005% of 220,000 active; in the data active = maximum fold increase above about 1.5; tested in PC3 cells
MT stabilizer – stabilizes microtubules in HeLa cells. HeLa tubulin immunostaining HCS, 24 h; share of cells brighter than vehicle mean+2SD. % tubulin-high responders, % at 10 µM. 0.83% of 200,000 active;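 active = plate Z-score above 3 for both tubulin-high and condensed-nucleus cell shares, with cell loss under 80%, at 10 µM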;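 note: anti alpha tubulin signal scored within the nucleus-defined area of each cell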
L major viab – Leishmania major promastigote growth inhibition | 9% of 200,000 active | Leishmania major promastigotes, resazurin fluorescence viability | AID 1063 | inhibition, % at 10 µM; in the data active = inhibition above about 50%;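 note: promastigotes grown with compound for 44 hours at 28 °C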
bCat nuc transl – alters nuclear translocation of beta-catenin in HeLa cells | immunofluorescence imaging | nuclear translocation activity, % at 5 µM | 0.3% of 190,000 active | AID 1665;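 active = nuclear translocation activity above 50% at 5 µM, with a well cell count of 50 or more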;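 note: per-cell ratio of nuclear to cytoplasmic median beta-catenin stain intensity; plate controls were DMSO negative control for no effect and GSK-3 inhibitor IX positive control for full effect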
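assay system = human HeLa cells, endogenous beta-catenin | times = compound treatment 24 h, 37°C, 5% CO2 | detection = Anti-beta-catenin immunofluorescence on PFA-fixed, Triton-permeabilized cells, DAPI nuclei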
The depositor's hits bear a star; i = inactive; / = no result shown. This is a sample that favours compounds with a hit; in the whole collection about 8.9% have one here.

SMILES	Dynein transport	HSV augment	MT stabilizer	L major viab	bCat nuc transl
O=[N+]([O-])c1ccc(/C=N/NC(=S)Nc2ccccc2)o1	-1.65	i	5.5	50.4*	0.8
Cc1cc(C)cc(OCc2nnc(SCC(=O)c3ccccc3)o2)c1	-0.965	i	3.7	-6.5	0.4
CN(C)C(=O)CSc1nnc(Cc2ccc3c(c2)OCO3)o1	0.705	i	0.8	-5.8	2.6
COc1ccc(C(=O)Nc2cccc(-c3nnc(-c4ccco4)o3)c2)cc1	-0.932	i	1.4	9.4	-0.6
Cc1cc(OCC(=O)N2CCCCCC2)ccc1[N+](=O)[O-]	-0.546	i	1.7	48.2	-2.2
CC1(C)Cc2c(sc3c2c(N)nc(=S)n3Cc2ccc(Br)cc2)CO1	-0.057	i	/	/	-1.5
COc1ccccc1NS(=O)(=O)c1cc(NC(=O)Nc2ccc(Cl)cc2Cl)ccc1N1CCCCC1	0.18	i	1.7	99.2*	/
Cc1onc(-c2ccccc2)c1C(=O)Nc1cccc(OC(C)C)c1	0.00235	i	3.4	4.0	/
CC(C)(C)NCCOCCOc1ccccc1-c1ccccc1	-0.556	i	3.5	35.4	-0.9
C=C(C)COc1ccc(-c2n[nH]c(C)c2-c2ccc(Br)cc2)c(O)c1	-1.12	i	26.3*	9.4	/
O=C(Nc1ccccc1)N1CCNCC1	-0.556	i	/	/	-0.7
O=C(OCC(=O)N1CCc2ccccc21)c1c2c(nc3ccccc13)CCCCC2	0.987	i	2.8	90.6*	-0.5
COc1ccc(Nc2cc(C)nc3ccccc23)cc1	-0.0684	i	1.4	85.9*	-1.1
O=C1C=C(N2CCCCC2)C2(CCCCC2)O1	2.12	i	5.3	-1.7	-0.5
S=C(NCC1CCCO1)N1CCN(c2nc(-c3ccc(Cl)cc3)cs2)CC1 (centres undefined)	0.44	i	1.8	16.3	2.2
Cc1noc(C)c1COc1cccc(C(=O)NCc2cccc(Cl)c2)c1	-1.25	i	2.1	73.0*	-2.0
COc1ccc(NC(=O)c2ccco2)cc1NC(=O)c1ccc(Br)o1	-0.834	i	3.5	7.1	/
CC(C)NC(=O)C1CCN(C2CCN(Cc3cn[nH]c3-c3ccccc3)CC2)CC1	-0.3	i	2.0	-2.7	1.1
CCCNCc1cc(OC)c(OCC(=O)Nc2ccccc2)cc1Br	-0.726	i	2.5	45.9	-0.8
Cc1ccc(-n2c(SCC(=O)Nc3cccc(S(=O)(=O)NC4=NCCCCC4)c3)nc3ccccc3c2=O)cc1	0.205	i	6.9	-2.4	-1.9
Cc1ccc(NCC(=O)c2ccc([N+](=O)[O-])cc2)cc1	-1.58	i	2.7	1.2	-0.7
CC(Sc1ccccc1)C(=O)N/N=C/c1cccnc1 (centres undefined)	-0.248	i	2.3	-3.1	-1.8
CCC(C)N(C(=O)COC(=O)/C=C/c1ccc(O)c(OC)c1)C1CCS(=O)(=O)C1 (centres undefined)	0.301	i	2.7	-5.9	1.4
Cc1ccc2nc(Cl)c3cc(C(=O)NCCCN4CCCC4)sc3c2c1	0.538	i	4.9	100.7*	-2.0
CCN1C(=O)N[C@@H](c2ccco2)C(C(C)=O)=C1C	/	i	/	/	/
SMILES	Dynein transport	HSV augment	MT stabilizer	L major viab	bCat nuc transl
CCN1CCCC1CNC(=O)CSCc1nc(-c2ccccc2C)oc1C (centres undefined)	1.48	i	4.8	98.9*	/
Cc1nc2ccccc2n1CC(=O)N1CC(=O)Nc2ccccc21	0.201	i	1.7	-5.2	-4.8
Cc1cc(N2CCOCC2)nc2ccc(NC(=S)N3CCCCC3C)cc12 (centres undefined)	1.95	i	3.8	85.5*	1.5
COc1ccccc1NS(=O)(=O)c1cccc(NC(=O)Cc2cccs2)c1	-0.271	i	1.1	98.0*	-0.7
O=C(Nc1nnc(COc2ccc(Cl)cc2)s1)c1ccco1	-0.522	i	2.0	0.0	0.0
O=C(Cc1ccccc1Cl)NCCCn1ccnc1	-0.169	i	1.9	61.8*	-2.1
COCCNC(=O)c1ccccc1NC(=O)c1cc(OC)cc(OC)c1	-0.428	i	2.3	0.3	0.6
O=C(CNC(=O)c1ccc(N2C(=O)c3ccccc3C2=O)cc1)OCC(=O)c1ccccc1	0.19	i	1.6	62.3*	-6.0
CC(/C=N/NC(=O)c1cc(-c2ccc(Cl)cc2)nc2ccccc12)=C\c1ccco1	0.27	i	13.6	61.9*	234.9*
Cc1ccc2cc(C(c3nnnn3C3CCCC3)N3CCN(c4ccccc4)CC3)c(=O)[nH]c2c1 (centres undefined)	-0.701	i	4.2	76.3*	-4.0
Cc1ccc(S(=O)(=O)Cc2ccc(C(=O)N3CCN(c4cc(C)ccc4C)CC3)o2)cc1	-0.869	i	28.5*	-6.4	-2.6
O=C(COc1ccccc1-c1ccccc1)N/N=C/c1cccnc1	-1.08	i	14.1*	10.8	46.3
CCc1cccc(CC)c1N(COC)C(=O)Cn1c(CO)nc2ccccc21	-0.229	i	2.5	0.8	-2.5
COc1ccc(-n2c(C)cc(/C=C3\C(=O)NN(c4ccccc4)C3=O)c2C)cc1	0.22	i	3.3	-1.3	1.6
Cc1cc(C)n(C(=O)c2ccc([N+](=O)[O-])c(Cl)c2)n1	1.61	i	4.8	92.1*	/
S=c1[nH]nc(CCSCc2ccccc2)n1-c1ccccc1	-0.383	i	3.9	-8.6	1.5
CCCCCOc1ccc(CSCCNC(=S)Nc2ccccc2)cc1	0.187	i	2.3	53.0*	-2.1
O=C(Nc1cccc(Cl)c1N1CCCC1)c1ccc([N+](=O)[O-])o1	1.08	i	2.5	86.5*	6.9
O=C(NC(CC(=O)N1CCN(c2ccc([N+](=O)[O-])cc2)CC1)c1ccccc1)c1ccccc1Cl (centres undefined)	0.0357	i	2.6	83.0*	/
COc1ccccc1NS(=O)(=O)c1cc(NC(=O)CNC(=O)c2ccccc2)ccc1C	-0.263	i	3.3	63.9*	-0.7
Cc1ccc(SCCNC(=O)/C=C/c2ccc(Cl)cc2)cc1	0.115	i	2.8	51.1*	-0.1
Cn1c(C(=O)OC(C(=O)NC2CCCC2)c2cccnc2)cc2sccc21 (centres undefined)	0.611	i	2.3	97.5*	8.3
Nc1ccc(S(=O)(=O)NNC(=O)C(=O)NNc2ccccc2)cc1	-0.213	i	1.9	86.9*	9.8
COc1ccc(OC)c(N(CC(=O)NCc2ccccn2)S(C)(=O)=O)c1	0.285	i	3.2	15.2	-2.8
O=C(CN1C(=O)c2cccc3cccc1c23)N1CCN(Cc2ccc3c(c2)OCO3)CC1	-0.26	i	3.1	88.1*	2.4
COc1ccc(NCC(=O)n2c(C)c(C)c3ccccc32)cc1	-0.53	i	20.0*	-3.7	40.7
Cc1ccccc1C(=O)Nc1ccc2nc3n(c(=O)c2c1)CCC3	-0.723	i	6.0	4.7	/
Cn1cccc1C(=O)OCc1csc(-c2ccccc2)n1	0.137	i	1.4	2.2	-2.7
CCN(CC)CCn1c(SCC(=O)NCc2ccco2)nc2c(sc3ccccc32)c1=O	1.09	i	4.5	3.1	/
